Where “and” joins values, the source holds several entries; their conditions need not be identical. Identical values can stand only once.
Test system: Fibroblast
Assay: Multiplex assay against human fibroblast
Type: toxicity, cell-based
How it was run: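 Per cents of healthy-nucleus cells form the tubulin, mitochondrial-mass and membrane-permeability phenotype values. Live cells were stained at seeding with Hoechst33342, BioTracker Green Microtubule Cytoskeleton Dye, MitoTracker Red and Annexin V Alexa Fluor 680. After compound addition they were imaged on a CQ1 microscope at 37°C and 5% CO2, and CellPathfinder machine-learning gating split them into Hoechst high-intensity objects or normal cells, normal cells into healthy, pyknosed or fragmented nuclei, and pyknosed cells into mitotic or apoptotic.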

[1] = 12 h, 1 µM, compound concentration 1 uM
[2] = 12 h, 10 µM, compound concentration 10 uM
[3] = 24 h, 1 µM, compound concentration 1 uM
[4] = 24 h, 10 µM, compound concentration 10 uM
[5] = 48 h, 1 µM, compound concentration 1 uM
[6] = 48 h, 10 µM, compound concentration 10 uM

Cc1cc(C)cc(C(=O)NOCCCCCC(=O)NO)c1
Population Apoptotic (%) [1]: 12.9% and 17.65% | Population Fragmented Nuclei (%) [1]: 11.22% and 2.55% | Population Healthy Nuclei (%) [1]: 72.96% and 88.78% | Population Hoechst High Intensity Objects (%) [1]: 0% | Population Membrane Permeable-Phenotype (%) [1]: 5.59% and 1.15% | Population Mitochondria Different-Phenotype (%) [1]: 6.99% and 10.34% | Population Mitotic Cells (%) [1]: 87.1% and 82.35% | Population Normal (%) [1]: 100% | Population Pyknosed Nuclei (%) [1]: 15.82% and 8.67% | Population Tubulin-Different-Phenotype (%) [1]: 8.39% and 11.49% | Total Cell Count [1]: 196 | Population Apoptotic (%) [2]: 12% and 31.25% | Population Fragmented Nuclei (%) [2]: 15.5% and 6.05% | Population Healthy Nuclei (%) [2]: 72% and 86.51% | Population Hoechst High Intensity Objects (%) [2]: 0% | Population Membrane Permeable-Phenotype (%) [2]: 6.94% and 1.61% | Population Mitochondria Different-Phenotype (%) [2]: 5.56% and 6.45% | Population Mitotic Cells (%) [2]: 88% and 68.75% | Population Normal (%) [2]: 100% | Population Pyknosed Nuclei (%) [2]: 12.5% and 7.44% | Population Tubulin-Different-Phenotype (%) [2]: 9.03% and 6.45% | Total Cell Count [2]: 200 and 215 | Population Apoptotic (%) [3]: 13.33% and 23.08% | Population Fragmented Nuclei (%) [3]: 12.92% and 3.9% | Population Healthy Nuclei (%) [3]: 79.9% and 89.76% | Population Hoechst High Intensity Objects (%) [3]: 0% | Population Membrane Permeable-Phenotype (%) [3]: 4.79% and 2.17% | Population Mitochondria Different-Phenotype (%) [3]: 3.59% and 7.07% | Population Mitotic Cells (%) [3]: 86.67% and 76.92% | Population Normal (%) [3]: 100% | Population Pyknosed Nuclei (%) [3]: 7.18% and 6.34% | Population Tubulin-Different-Phenotype (%) [3]: 3.59% and 8.15% | Total Cell Count [3]: 209 and 205 | Population Apoptotic (%) [4]: 63.64% and 52.94% | Population Healthy Nuclei (%) [4]: 80.39% and 88.26% | Population Hoechst High Intensity Objects (%) [4]: 0% | Population Membrane Permeable-Phenotype (%) [4]: 3.66% and 0% | Population Mitochondria Different-Phenotype (%) [4]: 2.44% and 4.26% | Population Mitotic Cells (%) [4]: 36.36% and 47.06% | Population Normal (%) [4]: 100% | Population Pyknosed Nuclei (%) [4]: 5.39% and 7.98% | Population Tubulin-Different-Phenotype (%) [4]: 3.66% and 2.66% | Total Cell Count [4]: 204 and 213 | Population Apoptotic (%) [5]: 47.37% and 53.33% | Population Fragmented Nuclei (%) [5]: 8.06% and 10.87% | Population Healthy Nuclei (%) [5]: 82.94% and 82.61% | Population Hoechst High Intensity Objects (%) [5]: 0% | Population Membrane Permeable-Phenotype (%) [5]: 0.57% and 1.58% | Population Mitotic Cells (%) [5]: 52.63% and 46.67% | Population Normal (%) [5]: 100% | Population Pyknosed Nuclei (%) [5]: 9% and 6.52% | Population Tubulin-Different-Phenotype (%) [5]: 2.29% and 8.42% | Total Cell Count [5]: 211 and 230 | Population Apoptotic (%) [6]: 44.19% and 95.35% | Population Healthy Nuclei (%) [6]: 57.64% and 74.04% | Population Hoechst High Intensity Objects (%) [6]: 0% | Population Membrane Permeable-Phenotype (%) [6]: 1.71% and 10.39% | Population Normal (%) [6]: 100% | Population Pyknosed Nuclei (%) [6]: 21.18% and 20.67% | Population Tubulin-Different-Phenotype (%) [6]: 4.27% and 13.64% | Total Cell Count [6]: 203 and 208

COC[C@@H](CC(C)C)NC1=N/C(=C\c2ccc3ncsc3c2)C(=O)N1C
Population Apoptotic (%) [1]: 28.21% and 31.58% | Population Fragmented Nuclei (%) [1]: 27.8% and 24.34% | Population Healthy Nuclei (%) [1]: 58.12% and 69.41% | Population Hoechst High Intensity Objects (%) [1]: 0% | Population Membrane Permeable-Phenotype (%) [1]: 3.73% and 4.27% | Population Mitochondria Different-Phenotype (%) [1]: 9.94% and 6.64% | Population Mitotic Cells (%) [1]: 71.79% and 68.42% | Population Normal (%) [1]: 100% | Population Pyknosed Nuclei (%) [1]: 14.08% and 6.25% | Population Tubulin-Different-Phenotype (%) [1]: 13.66% and 33.18% | Total Cell Count [1]: 277 and 304 | Population Fragmented Nuclei (%) [2]: 75.02% and 85.21% | Population Healthy Nuclei (%) [2]: 17.78% and 11.87% | Population Hoechst High Intensity Objects (%) [2]: 13.82% and 16.56% | Population Membrane Permeable-Phenotype (%) [2]: 4.92% and 5.22% | Population Mitochondria Different-Phenotype (%) [2]: 5.46% and 4.48% | Population Mitotic Cells (%) [2]: 87.84% and 51.52% | Population Normal (%) [2]: 86.18% and 83.44% | Population Pyknosed Nuclei (%) [2]: 7.19% and 2.92% | Population Tubulin-Different-Phenotype (%) [2]: 16.94% and 38.81% | Total Cell Count [2]: 1194 and 1353 | Population Apoptotic (%) [3]: 32.26% and 29.41% | Population Fragmented Nuclei (%) [3]: 28.52% and 23.81% | Population Healthy Nuclei (%) [3]: 60.56% and 70.41% | Population Hoechst High Intensity Objects (%) [3]: 0% | Population Membrane Permeable-Phenotype (%) [3]: 1.16% and 4.83% | Population Mitochondria Different-Phenotype (%) [3]: 10.47% and 6.28% | Population Mitotic Cells (%) [3]: 67.74% and 70.59% | Population Normal (%) [3]: 100% | Population Pyknosed Nuclei (%) [3]: 10.92% and 5.78% | Population Tubulin-Different-Phenotype (%) [3]: 18.02% and 35.27% | Total Cell Count [3]: 284 and 294 | Population Apoptotic (%) [4]: 15.79% and 43.33% | Population Fragmented Nuclei (%) [4]: 73.6% and 85.59% | Population Healthy Nuclei (%) [4]: 21.08% and 11.79% | Population Hoechst High Intensity Objects (%) [4]: 7.03% and 15.44% | Population Membrane Permeable-Phenotype (%) [4]: 6.19% and 3.7% | Population Mitotic Cells (%) [4]: 84.21% and 56.67% | Population Normal (%) [4]: 92.97% and 84.56% | Population Pyknosed Nuclei (%) [4]: 5.32% and 2.62% | Population Tubulin-Different-Phenotype (%) [4]: 36.73% and 51.85% | Total Cell Count [4]: 1153 and 1354 | Population Apoptotic (%) [5]: 32.14% and 52.94% | Population Fragmented Nuclei (%) [5]: 34.66% and 16.78% | Population Healthy Nuclei (%) [5]: 57.39% and 77.27% | Population Hoechst High Intensity Objects (%) [5]: 0% | Population Membrane Permeable-Phenotype (%) [5]: 1.98% and 1.36% | Population Mitochondria Different-Phenotype (%) [5]: 7.43% and 5.43% | Population Mitotic Cells (%) [5]: 67.86% and 47.06% | Population Normal (%) [5]: 100% | Population Pyknosed Nuclei (%) [5]: 7.95% and 5.94% | Total Cell Count [5]: 352 and 286 | Population Apoptotic (%) [6]: 14.55% and 28.57% | Population Fragmented Nuclei (%) [6]: 76.66% and 86.7% | Population Healthy Nuclei (%) [6]: 18.12% and 11% | Population Hoechst High Intensity Objects (%) [6]: 20.81% and 19.66% | Population Membrane Permeable-Phenotype (%) [6]: 13.61% and 14.18% | Population Mitochondria Different-Phenotype (%) [6]: 1.57% and 10.45% | Population Mitotic Cells (%) [6]: 85.45% and 71.43% | Population Normal (%) [6]: 79.19% and 80.34% | Population Pyknosed Nuclei (%) [6]: 5.22% and 2.3% | Population Tubulin-Different-Phenotype (%) [6]: 27.75% and 50.75% | Total Cell Count [6]: 1331 and 1516

Reference: ChEMBL document CHEMBL5724801, “EUbOPEN Chemogenomics Library - Multiplex” (2024)
